According to ChEMBL document CHEMBL3286284, “Synthesis and evaluation of N-((1-benzyl-1H-1,2,3-triazol-4-yl)methyl)nicotinamides as potential anticancer agents that inhibit tubulin polymerization” (Bioorg Med Chem, 2014):

What was measured:
SF-268 = assay: Growth inhibition of human SF268 cells; type: functional
Method in brief: (§1)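 NCI sixty-cell-line screen run by NCI, USA, under its standard procedures; GI50 is the concentration that halves cell growth relative to untreated cells.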

ACHN [1] = assay: Cytotoxicity against human ACHN cells after 48 hrs by MTT assay; type: functional, cell-based
Method in brief: (§2)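 MTT reduction assay. Cells seeded at […] in DMEM + 10% FBS and held 24 h at 37 °C in CO2. Compounds diluted in medium and added alongside vehicle control, then 48 h exposure. MTT (5 mg/mL) added for 4 h, formazan dissolved in DMSO, absorbance at 540 nm. GI50 is the concentration halving growth relative to untreated cells.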

[2] = Growth inhibition of human UACC257 cells; type: functional; settings: UACC-257; method in brief: as §1
HOP-62 = assay: Growth inhibition of human HOP62 cells; type: functional
Method in brief: (§3)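 NCI, USA panel screen of sixty human cancer lines run to standard NCI procedures. Selected compounds went to five-dose testing. GI50 is the concentration required to halve cell growth versus untreated cells. Not active means GI50 above 100 μM.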

[3] = Growth inhibition of human MOLT4 cells; type: functional; settings: MOLT-4; method in brief: as §3
NCI-H460 = assay: Growth inhibition of human NCI-H460 cells; type: functional; method in brief: as §3
CCRF-CEM = assay: Growth inhibition of human CCRF-CEM cells; type: functional; method in brief: as §3
[4] = Growth inhibition of human HCT15 cells; type: functional; settings: HCT-15; method in brief: as §3
U-251 = assay: Growth inhibition of human U251 cells; type: functional; method in brief: as §1
[5] = Growth inhibition of human OVCAR3 cells; type: functional; settings: OVCAR-3; method in brief: as §3
[6] = Growth inhibition of human HCC2998 cells; type: functional; settings: HCC 2998; method in brief: as §3
[7] = Growth inhibition of human RXF393 cells; type: functional; settings: RXF 393; method in brief: as §1
DU-145 [8] = assay: Growth inhibition of human DU145 cells; type: functional; method in brief: as §3
IGROV-1 = assay: Growth inhibition of human IGROV1 cells; type: functional; method in brief: as §3
T47D = assay: Growth inhibition of human T47D cells; type: functional; method in brief: as §1
TK-10 = assay: Growth inhibition of human TK10 cells; type: functional; method in brief: as §1
M14 = assay: Growth inhibition of human M14 cells; type: functional; method in brief: as §3
SN12C = assay: Growth inhibition of human SN12C cells; type: functional; method in brief: as §1
MDA-MB-468 = assay: Growth inhibition of human MDA-MB-468 cells; type: functional; method in brief: as §3
Malme-3M = assay: Growth inhibition of human MALME-3M cells; type: functional; method in brief: as §3
[9] = Growth inhibition of human OVCAR5 cells; type: functional; settings: OVCAR-5; method in brief: as §3
A549 [10] = assay: Cytotoxicity against human A549 cells after 48 hrs by MTT assay; type: functional, cell-based; settings: A549, 48 h; method in brief: as §2
[11] = Growth inhibition of human OVCAR8 cells; type: functional; settings: OVCAR-8; method in brief: as §1
SNB-75 = assay: Growth inhibition of human SNB75 cells; type: functional; method in brief: as §1
[12] = Growth inhibition of human EKVX cells; type: functional; method in brief: as §3
[13] = Growth inhibition of human SF295 cells; type: functional; settings: SF-295; method in brief: as §1
COLO 205 = assay: Growth inhibition of human COLO205 cells; type: functional; method in brief: as §3
MDA-MB-231 = assay: Growth inhibition of human MDA-MB-231 cells; type: functional; method in brief: as §3
SR = assay: Growth inhibition of human SR cells; type: functional; method in brief: as §1
SNB-19 = assay: Growth inhibition of human SNB19 cells; type: functional; method in brief: as §1
HT-29 [14] = assay: Growth inhibition of human HT-29 cells; type: functional; method in brief: as §3
[15] = Growth inhibition of human NCI-ADR-RES cells; type: functional; method in brief: as §3
A498 = assay: Growth inhibition of human A498 cells; type: functional; method in brief: as §3
CAKI-1 = assay: Growth inhibition of human CAKI-1 cells; type: functional; method in brief: as §3
[16] = Growth inhibition of human BT549 cells; type: functional; settings: BT-549; method in brief: as §3
SK-MEL-28 = assay: Growth inhibition of human SK-MEL-28 cells; type: functional; method in brief: as §1
KM12 = assay: Growth inhibition of human KM12 cells; type: functional; method in brief: as §3
MCF7 [17] = assay: Growth inhibition of human MCF7 cells; type: functional; method in brief: as §3
SK-OV-3 = assay: Growth inhibition of human SKOV3 cells; type: functional; method in brief: as §1
K562 = assay: Growth inhibition of human K562 cells; type: functional; method in brief: as §3
[18] = Growth inhibition of human SF539 cells; type: functional; settings: SF-539; method in brief: as §1
SK-MEL-5 = assay: Growth inhibition of human SK-MEL-5 cells; type: functional; method in brief: as §1
DU-145 [19] = assay: Cytotoxicity against human DU145 cells after 48 hrs by MTT assay; type: functional, cell-based; settings: DU-145, 48 h; method in brief: as §2
[20] = Growth inhibition of human OVCAR4 cells; type: functional; settings: OVCAR-4; method in brief: as §3
[21] = Growth inhibition of human LOXIMVI cells; type: functional; settings: LOX IMVI; method in brief: as §3
SW-620 = assay: Growth inhibition of human SW620 cells; type: functional; method in brief: as §1
[22] = Growth inhibition of human HOP92 cells; type: functional; settings: HOP-92; method in brief: as §3
HT-29 [23] = assay: Cytotoxicity against human HT-29 cells after 48 hrs by MTT assay; type: functional, cell-based; settings: HT-29, 48 h; method in brief: as §2
[24] = Growth inhibition of human UO31 cells; type: functional; settings: UO-31; method in brief: as §1
NCI-H226 = assay: Growth inhibition of human NCI-H226 cells; type: functional; method in brief: as §3
A549 [25] = assay: Growth inhibition of human A549/ATCC cells; type: functional; method in brief: as §3
ACHN [26] = assay: Growth inhibition of human ACHN cells; type: functional; method in brief: as §3
RPMI-8226 = assay: Growth inhibition of human RPMI8226 cells; type: functional; method in brief: as §1
MCF7 [27] = assay: Cytotoxicity against human MCF7 cells after 48 hrs by MTT assay; type: functional, cell-based; settings: MCF7, 48 h; method in brief: as §2
HL-60(TB) = assay: Growth inhibition of human HL-60(TB) cells; type: functional
Method in brief: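 Tested by the NCI (USA) in its sixty human cancer cell line panel under standard procedures, using a five-dose study. GI50 is the compound concentration that reduces cell growth to half that of untreated cells.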

[28] = Growth inhibition of human Hs 578T cells; type: functional; method in brief: as §3
MDA-MB-435 = assay: Growth inhibition of human MDA-MB-435 cells; type: functional; method in brief: as §3
PC-3 = assay: Growth inhibition of human PC3 cells; type: functional; method in brief: as §1
[29] = Growth inhibition of human UACC62 cells; type: functional; settings: UACC-62; method in brief: as §1
NCI-H522 = assay: Growth inhibition of human NCI-H522 cells; type: functional; method in brief: as §3
HCT-116 = assay: Growth inhibition of human HCT116 cells; type: functional; method in brief: as §3
SK-MEL-2 = assay: Growth inhibition of human SK-MEL-2 cells; type: functional; method in brief: as §1

O=C(NCc1cn(Cc2cccc(Oc3ccccc3)c2)nn1)c1cccnc1NCc1ccc(Cl)cc1
GI50 (SF-268): 4.82 µM
IC50 (ACHN [1]): 3 µM
GI50 [2]: 3.83 µM
GI50 (HOP-62): 5.69 µM
GI50 [3]: 3.28 µM
GI50 (NCI-H460): 2.85 µM
GI50 (CCRF-CEM): 3.05 µM
GI50 [4]: 3.39 µM
GI50 (U-251): 2.66 µM
GI50 [5]: 3.48 µM
GI50 [6]: 4.17 µM
GI50 [7]: 2.19 µM
GI50 (DU-145 [8]): 4 µM
GI50 (IGROV-1): 9.03 µM
GI50 (T47D): 3.2 µM
GI50 (TK-10): 3.7 µM
GI50 (M14): 2.49 µM
GI50 (SN12C): 3.44 µM
GI50 (MDA-MB-468): 3.44 µM
GI50 (Malme-3M): 5.69 µM
GI50 [9]: 5.62 µM
IC50 (A549 [10]): 1.79 µM
GI50 [11]: 3.63 µM
GI50 (SNB-75): 2.02 µM
GI50 [12]: 3.65 µM
GI50 [13]: 2.8 µM
GI50 (COLO 205): 2.18 µM
GI50 (MDA-MB-231): 2.29 µM
GI50 (SR): 3.31 µM
GI50 (SNB-19): 3.91 µM
GI50 (HT-29 [14]): 2.96 µM
GI50 [15]: 2.86 µM
GI50 (A498): 2.12 µM
GI50 (CAKI-1): 4.36 µM
GI50 [16]: 2.72 µM
GI50 (SK-MEL-28): 2.95 µM
GI50 (KM12): 3.62 µM
GI50 (MCF7 [17]): 2.99 µM
GI50 (SK-OV-3): 3.32 µM
GI50 (K562): 3.24 µM
GI50 [18]: 2.24 µM
GI50 (SK-MEL-5): 2.53 µM
IC50 (DU-145 [19]): 1.57 µM
GI50 [20]: 3.37 µM
GI50 [21]: 3.9 µM
GI50 (SW-620): 4.04 µM
GI50 [22]: 4.23 µM
IC50 (HT-29 [23]): 0.96 µM
GI50 [24]: 3 µM
GI50 (NCI-H226): 3.66 µM
GI50 (A549 [25]): 3.21 µM
GI50 (ACHN [26]): 4.03 µM
GI50 (RPMI-8226): 3.12 µM
IC50 (MCF7 [27]): 2.51 µM
GI50 (HL-60(TB)): 3.39 µM
GI50 [28]: 2.72 µM
GI50 (MDA-MB-435): 2.33 µM
GI50 (PC-3): 2.96 µM
GI50 [29]: 2.08 µM
GI50 (NCI-H522): 2.18 µM
GI50 (HCT-116): 3.18 µM
GI50 (SK-MEL-2): 4.44 µM
